The values that follow come from ChEMBL document CHEMBL1142195, “A novel nonnucleoside analogue that inhibits human immunodeficiency virus type 1 isolates resistant to current nonnucleoside reverse transcriptase inhibitors” (Antimicrob Agents Chemother, 2007).

As a reminder, the Cmax is the peak of the concentration-time curve. A word on the AUC: it is the area under the concentration-time curve, a measure of exposure. The low end stands for low exposure, the high end for high exposure. For orientation: EC50 means the concentration that produces a half-maximal response. By Tmax is commonly meant the time from dosing to the highest level. Broadly, the half-life is the time needed for the level to fall by half in the phase considered.

The source made the active and inactive calls.

The subject of data set [1] is Human immunodeficiency virus 1. The data set can be described thus: Antiviral activity against HIV1 isolate with RT 101R, 103N, 181C, 190A mutation relative to wild type. It counts as functional.
Data set [2] in a line: Cmax in dog at 20 mg/kg, po. It counts as ADME, organism-based, Canis lupus familiaris. Details: dose 20 mg/kg, route oral. The following applies: in vivo.
Data set [3] is described as follows: AUC in dog at 20 mg/kg, po. Also noted: dose 20 mg/kg, route oral. The format is ADME, organism-based, Canis lupus familiaris. To be noted: plasma.
The test system of data set [4] is Hepatitis C virus. The data set can be described thus: Inhibition of hepatitis C virus replication. The following applies: Hepacivirus hominis. The format is functional, organism-based.
Data set [5] concerns Human immunodeficiency virus 1. The data set can be described thus: Inhibition of non-B HIV1 isolates (clades A, AC, C, D and F). It counts as functional, organism-based.
Data set [6] has as its system Human immunodeficiency virus 1. The data set can be described thus: Antiviral activity against HIV1 isolate with RT V106I mutation in Hela-JC-53 cells. The format is functional.
Data set [7] concerns Human immunodeficiency virus 1. Nature of the data set: Antiviral activity against HIV1 isolate with RT K103N-V108I-P225H mutation. The format is functional, organism-based. The gist of the method:
(§1)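 VSV-G-pseudotyped pNL4-3.Luc.R−E− molecular clones carrying the RT mutations, single-round infection of HeLa-JC53 cells (15,000/well) at MOI 0.03. Compounds serially diluted 1:4 in DMSO then in phenol red-free DMEM with 2% FBS, final DMSO 0.2%. Incubated 48 h at 37°C, 5% CO2. Luciferase read-out by chemiluminescence gives the EC50. Fold change is relative to wt virus, mean of two tests.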

The target in data set [8] is T1, DNA polymerase alpha catalytic subunit (Homo sapiens) (UniProt P09884).
T1 sequence (whole entry): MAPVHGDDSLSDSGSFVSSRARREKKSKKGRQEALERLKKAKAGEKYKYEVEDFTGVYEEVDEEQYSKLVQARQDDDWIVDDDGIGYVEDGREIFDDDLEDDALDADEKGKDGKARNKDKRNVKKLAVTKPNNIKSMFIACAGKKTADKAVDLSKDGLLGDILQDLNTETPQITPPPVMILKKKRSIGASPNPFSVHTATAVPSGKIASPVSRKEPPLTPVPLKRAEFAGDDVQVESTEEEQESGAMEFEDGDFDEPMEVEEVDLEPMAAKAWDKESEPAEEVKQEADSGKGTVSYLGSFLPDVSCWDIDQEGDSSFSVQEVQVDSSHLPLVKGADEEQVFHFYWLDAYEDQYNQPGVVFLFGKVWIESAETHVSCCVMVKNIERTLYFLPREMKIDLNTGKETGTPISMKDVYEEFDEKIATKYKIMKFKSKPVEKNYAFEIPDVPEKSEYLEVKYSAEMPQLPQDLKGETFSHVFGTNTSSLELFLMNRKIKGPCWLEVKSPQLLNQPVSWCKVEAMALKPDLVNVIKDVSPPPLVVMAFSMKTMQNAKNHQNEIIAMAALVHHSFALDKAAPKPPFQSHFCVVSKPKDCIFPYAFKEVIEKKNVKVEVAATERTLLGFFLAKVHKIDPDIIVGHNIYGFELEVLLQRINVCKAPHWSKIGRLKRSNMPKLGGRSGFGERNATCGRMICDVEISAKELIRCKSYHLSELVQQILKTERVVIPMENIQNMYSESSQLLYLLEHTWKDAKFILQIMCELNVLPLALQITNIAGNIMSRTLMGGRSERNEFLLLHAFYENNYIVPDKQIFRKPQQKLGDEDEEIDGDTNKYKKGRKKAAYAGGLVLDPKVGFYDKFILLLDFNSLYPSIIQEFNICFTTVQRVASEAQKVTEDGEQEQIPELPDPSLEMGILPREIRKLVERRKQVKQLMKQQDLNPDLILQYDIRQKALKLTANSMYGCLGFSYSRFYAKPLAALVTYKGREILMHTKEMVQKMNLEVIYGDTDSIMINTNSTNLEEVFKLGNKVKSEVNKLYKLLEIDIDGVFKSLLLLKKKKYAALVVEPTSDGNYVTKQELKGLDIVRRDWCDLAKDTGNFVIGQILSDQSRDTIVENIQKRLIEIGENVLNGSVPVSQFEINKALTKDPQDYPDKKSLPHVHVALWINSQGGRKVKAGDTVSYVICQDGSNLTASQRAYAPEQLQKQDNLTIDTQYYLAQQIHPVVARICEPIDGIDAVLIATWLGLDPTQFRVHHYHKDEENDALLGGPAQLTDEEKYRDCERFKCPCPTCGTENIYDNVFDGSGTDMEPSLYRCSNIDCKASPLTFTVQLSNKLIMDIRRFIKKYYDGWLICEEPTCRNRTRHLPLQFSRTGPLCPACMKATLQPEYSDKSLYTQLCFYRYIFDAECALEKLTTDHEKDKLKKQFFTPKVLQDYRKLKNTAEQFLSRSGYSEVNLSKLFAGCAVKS
The data set can be described thus: Inhibition of human DNA polymerase alpha upto 45 uM.

A short description of data set [9]: Tmax in dog at 20 mg/kg, po. The format is ADME, organism-based, Canis lupus familiaris. Details: dose 20 mg/kg, route oral. To be noted: in vivo.
Data set [10] concerns Human immunodeficiency virus 1. The data set can be described thus: Antiviral activity against wild type HIV1 NL4-3 in Hela-JC53 cells after 48 hrs. The following applies: Human immunodeficiency virus 1, NL4-3, Hela-JC53, 48 h. The format is functional, organism-based. In short, it runs like this: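 Single-round assay in HeLa-JC53 cells (15,000/well) using VSV-G-pseudotyped pNL4-3.Luc.R−E−-derived virus at MOI 0.03. Compounds serially diluted 1:4 in DMSO then medium (2% FBS; final DMSO 0.2%). Incubated 48 h at 37°C in 5% CO2. Luciferase chemiluminescence read-out; EC50 determined.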

For data set [11], the system named is Human immunodeficiency virus 1. Nature of the data set: Antiviral activity against HIV1 isolate with RT G190A mutation. It counts as functional, organism-based. In short, it runs like this: as §1
Data set [12] relates to Human immunodeficiency virus 1. The data set can be described thus: Antiviral activity against HIV1 isolate with RT K103N-G190A mutation. It counts as functional, organism-based. In short, it runs like this:
as §1

Data set [13] deals with Human immunodeficiency virus 1. Nature of the data set: Antiviral activity against wild type HIV1. The format is functional, organism-based.
The subject of data set [14] is Human immunodeficiency virus 1. Nature of the data set: Antiviral activity against HIV1 isolate with RT V106I, Y181C, F227L mutation in Hela-JC-53 cells. The format is functional.
Data set [15] relates to Human immunodeficiency virus 1. Nature of the data set: Antiviral activity against HIV1 isolate with RT V106I, Y181C, F227L, T369I mutation in Hela-JC-53 cells. The format is functional.
Data set [16] concerns Human immunodeficiency virus 1. Nature of the data set: Antiviral activity against HIV1 NL4-3 with Y188L mutation in Hela-JC53 cells after 48 hrs. It counts as functional, organism-based. The following applies: Human immunodeficiency virus 1, NL4-3, Hela-JC53, 48 h. In short, it runs like this:
(§2)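 VSV-G-pseudotyped Y188L NL4-3.Luci.R−E− virus (MOI 0.03) infecting HeLa-JC53 cells (1.5 × 10^4) in phenol red-free DMEM with 2% FBS. Serially diluted compound was added, then heat-inactivated human serum at final 0, 5, 10, 20, 30, 40 or 50%. Cultures ran 48 h at 37°C in 5% CO2, read by Bright-Glo luciferase chemiluminescence. EC50 was taken by nonlinear regression.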

The subject of data set [17] is Human immunodeficiency virus 1. The data set can be described thus: Antiviral activity against HIV1 NL4-3 with Y188L mutation in Hela-JC53 cells in the presence of 10% human serum after 48 hrs. It counts as functional, organism-based. To be noted: Human immunodeficiency virus 1, NL4-3, Hela-JC53, 48 h. The gist of the method:
as §2

Data set [18] deals with Human immunodeficiency virus 1. Nature of the data set: Antiviral activity against HIV1 NL4-3 with Y188L mutation in Hela-JC53 cells in the presence of 20% human serum after 48 hrs. The following applies: Human immunodeficiency virus 1, NL4-3, Hela-JC53, 48 h. The format is functional, organism-based. In short, it runs like this: as §2
A short description of data set [19]: Half life in dog at 10 mg/kg, iv. The format is ADME, organism-based, Canis lupus familiaris. Details: dose 10 mg/kg, route intravenous. To be noted: in vivo.
A short description of data set [20]: AUC in dog at 10 mg/kg, iv. Details: dose 10 mg/kg, route intravenous. The format is ADME, organism-based, Canis lupus familiaris. The following applies: plasma.
The subject of data set [21] is Human immunodeficiency virus 1. Nature of the data set: Antiviral activity against HIV1 isolate with RT K103N-K101Q mutation. It counts as functional, organism-based. In short, it runs like this:
as §1

The subject of data set [22] is Human immunodeficiency virus 1. Nature of the data set: Antiviral activity against HIV1 isolate with RT K103N-L100I mutation. It counts as functional, organism-based. In short, it runs like this: as §1
Data set [23] has as its system Human immunodeficiency virus 1. Nature of the data set: Antiviral activity against HIV1 isolate with RT K101E mutant. It counts as functional, organism-based. In short, it runs like this: as §1

In turn, `Cc1ccnc2c1NC(=O)c1cccnc1N2C1CC1` [NEVIRAPINE] returned a Fold change in [1] above 100.

On to `NS(=O)(=O)c1ccc(NC(=O)CSc2nnc(Br)n2-c2ccc(C3CC3)c3ccccc23)c(Cl)c1`, for which the Cmax in data set [2] is 1980 ng/mL. For the same molecule, the exposure (AUC) was 19600 ng·h/mL in data set [3] and 20900 ng·h/mL in [20]. The outcome in data set [4] and in data set [8] was inactive. Further, the outcome in data set [5] was Active. In addition, the Fold change was found to be 1 in [6], 18.7 in [14] and 111.9 in [15]. The EC50 in data set [7] worked out at 0.15 nM; in data set [10] it was 0.6 nM; in data set [11], 0.19 nM; in [12], 0.32 nM; in data set [13], 0.14 nM; in [16], 3.7 nM. Besides, the EC50 is 20.7 nM in data set [17]; 43.3 nM in data set [18]; 0.15 nM in data set [21]; 0.05 nM in data set [22]; 0.26 nM in data set [23]. The Tmax in data set [9] was 5.3 h. In data set [19], this molecule showed a half-life of 2.89 h.
